Like-named read-outs stand apart in the source and are kept apart here.
What was measured:
drHDAC10 = target: T1, drHDAC10 (Danio rerio, UniProt F1QCV2); assay: Enzymatic in vitro HDAC10 inhibition assay; assay type: biochemical, zebrafish
T1 sequence (F1QCV2 1-675): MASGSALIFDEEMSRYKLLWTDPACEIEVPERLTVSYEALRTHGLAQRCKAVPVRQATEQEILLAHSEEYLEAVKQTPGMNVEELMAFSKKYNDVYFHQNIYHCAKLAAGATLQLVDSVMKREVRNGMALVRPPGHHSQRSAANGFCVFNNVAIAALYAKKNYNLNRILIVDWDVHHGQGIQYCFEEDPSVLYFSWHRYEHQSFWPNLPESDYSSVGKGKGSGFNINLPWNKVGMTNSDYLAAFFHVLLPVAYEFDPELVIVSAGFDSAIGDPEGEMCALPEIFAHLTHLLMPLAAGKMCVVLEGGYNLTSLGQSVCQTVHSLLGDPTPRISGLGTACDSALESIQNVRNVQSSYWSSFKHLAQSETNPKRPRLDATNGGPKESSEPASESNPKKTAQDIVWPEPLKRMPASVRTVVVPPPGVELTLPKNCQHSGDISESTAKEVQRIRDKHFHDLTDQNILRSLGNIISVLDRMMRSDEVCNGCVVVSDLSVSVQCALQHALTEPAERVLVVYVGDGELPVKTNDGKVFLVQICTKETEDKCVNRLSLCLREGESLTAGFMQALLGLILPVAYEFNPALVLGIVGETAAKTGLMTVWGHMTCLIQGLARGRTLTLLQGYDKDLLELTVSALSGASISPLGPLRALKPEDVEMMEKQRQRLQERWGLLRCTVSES
In short: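 Recombinant wild-type drHDAC10 (5 nM final) was preincubated 5 min with test compound at various concentrations in 20 mM HEPES pH 7.4 with 0.5 mg/mL BSA. The reaction was started with 50 µM Ac-spermidine-AMC and incubated 25 min at 25 °C. A stop solution containing 16 mM NDA derivatized the released primary amine. Fluorescence was read at λex 330 nm and λem 390 nm.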

hHDAC1 = hHDAC1 (Homo sapiens, UniProt Q13547); assay: biochemical; assay type: biochemical; details: for hHDAC1 % @1 µM: inhibitor at 1 µM; for hHDAC1 % @10 µM: inhibitor at 10 µM
hHDAC1, sequence (Q13547 whole entry): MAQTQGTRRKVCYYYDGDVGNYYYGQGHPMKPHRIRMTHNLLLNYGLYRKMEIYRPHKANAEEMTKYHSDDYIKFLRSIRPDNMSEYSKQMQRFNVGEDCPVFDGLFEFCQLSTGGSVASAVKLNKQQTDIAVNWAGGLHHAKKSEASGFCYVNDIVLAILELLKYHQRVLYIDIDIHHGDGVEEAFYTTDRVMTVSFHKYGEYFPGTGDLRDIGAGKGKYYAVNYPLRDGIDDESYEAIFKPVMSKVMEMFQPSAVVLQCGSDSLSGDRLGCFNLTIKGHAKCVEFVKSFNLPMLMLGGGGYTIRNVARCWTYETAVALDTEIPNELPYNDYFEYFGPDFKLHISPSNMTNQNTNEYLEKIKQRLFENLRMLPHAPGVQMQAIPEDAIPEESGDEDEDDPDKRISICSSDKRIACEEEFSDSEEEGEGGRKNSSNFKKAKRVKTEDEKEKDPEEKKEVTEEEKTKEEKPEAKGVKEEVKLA

hHDAC6 = target: T2, hHDAC6 (Homo sapiens, UniProt Q9UBN7); assay: biochemical
T2 sequence (Q9UBN7 1-1215): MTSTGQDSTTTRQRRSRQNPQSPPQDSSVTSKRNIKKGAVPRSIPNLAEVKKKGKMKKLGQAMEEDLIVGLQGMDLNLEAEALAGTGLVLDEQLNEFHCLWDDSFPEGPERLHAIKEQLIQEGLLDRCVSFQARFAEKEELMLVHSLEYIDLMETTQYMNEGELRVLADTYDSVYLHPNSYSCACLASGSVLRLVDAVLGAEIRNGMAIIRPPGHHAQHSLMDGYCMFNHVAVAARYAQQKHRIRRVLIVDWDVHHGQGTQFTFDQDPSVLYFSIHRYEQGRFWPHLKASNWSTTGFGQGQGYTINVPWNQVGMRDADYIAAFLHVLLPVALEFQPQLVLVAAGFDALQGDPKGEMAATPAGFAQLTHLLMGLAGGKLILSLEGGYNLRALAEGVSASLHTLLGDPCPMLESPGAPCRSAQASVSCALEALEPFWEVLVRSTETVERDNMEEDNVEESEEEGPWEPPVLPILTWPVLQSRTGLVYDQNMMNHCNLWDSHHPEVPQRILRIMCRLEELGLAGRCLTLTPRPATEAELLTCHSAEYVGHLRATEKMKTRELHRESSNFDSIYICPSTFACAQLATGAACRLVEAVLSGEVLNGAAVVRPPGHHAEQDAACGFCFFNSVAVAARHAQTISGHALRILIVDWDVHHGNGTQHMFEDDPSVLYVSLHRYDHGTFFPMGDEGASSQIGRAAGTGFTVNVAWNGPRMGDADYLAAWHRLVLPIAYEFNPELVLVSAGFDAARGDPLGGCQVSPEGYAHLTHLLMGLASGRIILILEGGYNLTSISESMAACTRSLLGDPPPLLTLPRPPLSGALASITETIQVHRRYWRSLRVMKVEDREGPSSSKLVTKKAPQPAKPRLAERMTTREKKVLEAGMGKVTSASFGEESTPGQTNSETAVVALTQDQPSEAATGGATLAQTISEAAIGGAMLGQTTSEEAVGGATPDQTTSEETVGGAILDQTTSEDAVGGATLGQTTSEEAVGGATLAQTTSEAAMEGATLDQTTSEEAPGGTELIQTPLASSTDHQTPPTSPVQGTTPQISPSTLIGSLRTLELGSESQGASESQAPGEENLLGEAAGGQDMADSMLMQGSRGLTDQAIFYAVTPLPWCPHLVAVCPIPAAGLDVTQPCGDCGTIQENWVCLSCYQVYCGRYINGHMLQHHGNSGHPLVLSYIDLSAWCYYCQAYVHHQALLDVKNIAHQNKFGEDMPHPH

hHDAC8 = target: T3, hHDAC8 (Homo sapiens, UniProt Q9BY41); assay: biochemical; assay type: biochemical; details: for hHDAC8 % @1 µM: inhibitor at 1 µM; for hHDAC8 % @10 µM: inhibitor at 10 µM
T3 sequence (Q9BY41 1-377): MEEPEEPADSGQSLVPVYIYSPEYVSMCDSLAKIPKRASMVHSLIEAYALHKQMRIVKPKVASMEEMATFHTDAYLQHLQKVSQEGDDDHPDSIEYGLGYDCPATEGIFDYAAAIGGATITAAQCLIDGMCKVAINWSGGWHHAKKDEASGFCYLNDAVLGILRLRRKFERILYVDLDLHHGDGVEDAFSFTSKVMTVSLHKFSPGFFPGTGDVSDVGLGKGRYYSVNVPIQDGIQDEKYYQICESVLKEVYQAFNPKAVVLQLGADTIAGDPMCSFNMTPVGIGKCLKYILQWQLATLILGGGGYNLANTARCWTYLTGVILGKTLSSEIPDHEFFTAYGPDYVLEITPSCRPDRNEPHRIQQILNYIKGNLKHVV

SK-MEL (melanoma) = assay: Cytotoxicity, WST-8 cell viability; assay type: cell-based, human; details: read-out: Cancer cell lines IC50 SK-MEL
In short: (§1)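 Cells were seeded at 10,000 cells/well and grown for 24 h. Test compounds were dissolved in DMSO, diluted in medium and added at 80, 40, 20 and 10 µM. Cells were then incubated for 48 h. Viability was read with WST-8 plus 1-methoxy PMS as formazan absorbance at 450 nm. Controls were doxorubicin (positive) and 0.25% DMSO (vehicle). IC50 came from concentration-response curves, mean ± SD (n = 3).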

KB (epidermal carcinoma) = assay: Cytotoxicity, WST-8 cell viability; assay type: cell-based, human; details: read-out: Cancer cell lines IC50 KB
In short: as §1

[1] = tested on: BT-549 (breast carcinoma); assay: Cytotoxicity, WST-8 cell viability; assay type: cell-based, human; details: read-out: Cancer cell lines IC50 BT-549
In short: as §1

[2] = tested on: SK-OV-3 (ovarian carcinoma); assay: Cytotoxicity, WST-8 cell viability; assay type: cell-based, human; details: read-out: Cancer cell lines IC50 SK-OV-3
In short: as §1

Vero kidney cells = assay: Cytotoxicity, WST-8 cell viability, non-cancer kidney cells; assay type: cell-based; details: read-out: Kidney cells IC50 Vero
In short: as §1

LLC-PK1 kidney cells = assay: as above; assay type: cell-based; details: read-out: Kidney cells IC50 LLC-PK1; 48 h incubation, mean ± SD (n = 3)
In short: as §1

[3] = Chlorocebus sabaeus, Vero, 48 h
[4] = read-out: IC50 drHDAC10 ± SD, zebrafish HDAC10, recombinant wild type
[5] = read-out: hHDAC6 IC50, recombinant human HDAC6
[6] = 48 h incubation, mean ± SD (n = 3)

| IC50 (drHDAC10) [nM] | IC50 (hHDAC6) [nM] | IC50 (hHDAC8) [nM] | hHDAC1 % @1 µM (hHDAC1) [%] | hHDAC1 % @10 µM (hHDAC1) [%] | hHDAC8 % @1 µM (hHDAC8) [%] | hHDAC8 % @10 µM (hHDAC8) [%] | Compound | IC50 (SK-MEL (melanoma); Homo sapiens, 48 h) [µM] | IC50 (KB (epidermal carcinoma); Homo sapiens, 48 h) [µM] | IC50 ([1]; Homo sapiens, BT-549, 48 h) [µM] | IC50 ([2]; Homo sapiens, SK-OV-3, 48 h) [µM] | IC50 (Vero kidney cells; [3]) [µM] | other results |
| --- | --- | --- | --- | --- | --- | --- | --- | --- | --- | --- | --- | --- | --- |
| 75 ± 12 |  |  | 7.3 | 67.2 | 26.9 | 87.9 | Cc1ccc(S(=O)(=O)n2cc(CN3CCN(c4ccc(C(=O)NO)cc4)CC3)c3ccccc32)cc1 [Compound 2e, N-hydroxy-4-(4-((1-tosyl-1H-indol-3-yl)methyl)piperazin-1-yl)benzamide] | 8.82 ± 0.7 | 10 ± 0.7 | 9.71 ± 0.28 | 8.62 ± 0.42 | 13.2 ± 1.82 | decrease in HDAC10 activity compared to unsubstituted counterpart compound 2b (drHDAC10; tosyl analogue vs compound 2b): ~38 fold; hHDAC6 % @1 µM (hHDAC6; inhibitor at 1 µM): 35.3%; hHDAC6 % @10 µM (hHDAC6; inhibitor at 10 µM): 95% |
| 110 ± 10 | 2.5 ± 0.3 | 210 ± 10 |  |  |  |  | O=C(NO)c1ccc(NCc2cnc3ccccc3c2)cc1 [Compound 2f, N-hydroxy-4-((quinolin-3-ylmethyl)amino)benzamide] | 15.2 ± 1.21 | 9.72 ± 0.73 | 14.8 ± 2.65 | 10.9 ± 2.89 | 3.92 ± 0.24 |  |
|  |  |  | 32.1 | 79.4 |  |  | O=C(NO)c1ccc(N2CCN(Cc3cnc4ccccc4c3)CC2)cc1 [Compound 2g, N-hydroxy-4-{4-[(quinolin-3-yl)methyl]piperazin-1-yl}benzamide] | > 69 | > 69 | > 69 | > 69 | 51 ± 1.95 | IC50 (drHDAC10; [4]): 11 ± 1 nM; IC50 (hHDAC6; [5]): 130 ± 10 nM; IC50 (hHDAC8; read-out: hHDAC8 IC50, recombinant human HDAC8): 300 ± 20 nM |
| 50 ± 3 |  |  | 7.6 | 29.9 | 46.4 | 84 | CN1CCc2c(c3ccccc3n2Cc2ccc(C(=O)NO)cc2)C1 [Tubastatin A, reference compound] |  |  |  |  |  |  |

Further lines, the compound ahead of its results:

| Compound | IC50 (drHDAC10) [nM] | IC50 (hHDAC6) [nM] | IC50 (hHDAC8) [nM] | hHDAC1 % @1 µM (hHDAC1) [%] | hHDAC1 % @10 µM (hHDAC1) [%] | hHDAC8 % @1 µM (hHDAC8) [%] | hHDAC8 % @10 µM (hHDAC8) [%] | IC50 (SK-MEL (melanoma); Homo sapiens, 48 h) [µM] | IC50 (KB (epidermal carcinoma); Homo sapiens, 48 h) [µM] | IC50 ([1]; Homo sapiens, BT-549, 48 h) [µM] | IC50 ([2]; Homo sapiens, SK-OV-3, 48 h) [µM] | IC50 (Vero kidney cells; [3]) [µM] | other results |
| --- | --- | --- | --- | --- | --- | --- | --- | --- | --- | --- | --- | --- | --- |
| O=C(NO)c1ccc(CNCc2c[nH]c3ccccc23)cc1 [Compound 2a, 4-((((1H-indol-3-yl)methyl)amino)methyl)-N-hydroxybenzamide] | 0.41 ± 0.02 | 37 ± 2 | 350 ± 20 |  |  |  |  | > 80 | 72.8 ± 2.4 | > 80 | 61 ± 14.4 | 62.6 ± 2.39 | selectivity of HDAC10 over HDAC6 (drHDAC10; ratio of HDAC6 to HDAC10 IC50): approximately 90 fold; IC50 (hHDAC1): 4.5 ± 0.2 µM |
| O=C(NO)c1ccc(N2CCN(Cc3c[nH]c4ccccc34)CC2)cc1 [Compound 2b, 4-(4-((1H-indol-3-yl)methyl)piperazin-1-yl)-N-hydroxybenzamide] | 2 ± 0.1 | 73 ± 3 | 74 ± 6 | 48.4 | 90.6 |  |  | 26 ± 3.62 | 12.1 ± 1.41 | 16.8 ± 3.63 | 11.4 ± 4.04 | 5.99 ± 0.4 |  |
| Cc1ccc(S(=O)(=O)n2cc(CNCc3ccc(C(=O)NO)cc3)c3ccccc32)cc1 [Compound 2c, N-hydroxy-4-((((1-tosyl-1H-indol-3-yl)methyl)amino)methyl) benzamide] |  |  |  | 22.2 | 72.8 | 65.1 | 97.3 |  |  |  |  |  | IC50 (drHDAC10; [4]): 4.5 ± 0.3 nM; reduction in HDAC10 inhibitory activity compared to compound 2a (drHDAC10; tosyl analogue vs compound 2a): ~10 fold; IC50 (hHDAC6; [5]): 51 ± 5 nM; IC50 (SK-MEL (melanoma); [6]): 15.1 ± 0.94 µM; IC50 (KB (epidermal carcinoma); [6]): 20.2 ± 0.32 µM; IC50 [1, 6]: 16.5 ± 0.32 µM; IC50 [2, 6]: 21.4 ± 1.89 µM; IC50 (LLC-PK1 kidney cells): 16.6 ± 3.93 µM; IC50 (Vero kidney cells; [6]): 21.4 ± 1.27 µM |
| Cc1ccc(S(=O)(=O)n2cc(CNc3ccc(C(=O)NO)cc3)c3ccccc32)cc1 [Compound 2d, N-hydroxy-4-(((1-tosyl-1H-indol-3-yl)methyl)amino)benzamide] | 290 ± 60 | 53 ± 5 |  | 1.3 | 38.9 | 49.2 | 98.9 | 8.38 ± 2.11 | 13.3 ± 0.33 | 11.4 ± 0.16 | 12.6 ± 0.98 | 50.5 ± 9.74 |  |
| COc1cccc2c1C(=O)c1c(O)c3c(c(O)c1C2=O)C[C@@](O)(C(=O)CO)C[C@@H]3O[C@H]1C[C@H](N)[C@H](O)[C@H](C)O1 [Doxorubicin, reference compound] |  |  |  |  |  |  |  | 2.52 | 2.3 | 3.44 | 2.01 | > 11 |  |

Source: PMC12475083 (Scientific Reports, 2025)
